Assay results: ChEMBL document CHEMBL5696442, “Discovery of type II inhibitors of TGFβ-activated kinase 1 (TAK1) and mitogen-activated protein kinase kinase kinase kinase 2 (MAP4K2)” (J Med Chem, 2015)

Assays:
[1] = AUC last in Swiss albino mouse at 1 mg/kg, iv measured upto 24 hrs by LC/MS/MS analysis; assay type: ADME, organism-based; conditions: in vivo
In short: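 Male Swiss albino mice. […] Blood was taken into K2EDTA from three mice per time point, from 0 to 24 h. Plasma was precipitated with acetonitrile and analysed by LC/MS/MS (LLOQ 1.138 ng/mL).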

[2] = biological target: p38 delta/gamma (Homo sapiens) (UniProt O15264+P53778); experiment: Inhibition of p38delta/gamma Lys2 labeling site in human A-375 cells at 5 uM by KiNativ Profiling analysis relative to control; assay type: cell-based
[3] = biological target: Mitogen-activated protein kinase kinase kinase kinase 4 (Homo sapiens, UniProt O95819); experiment: Inhibition of ZC1/HGK (unknown origin) Lys1 labeling site by KiNativ Profiling analysis
[4] = biological target: Mitogen-activated protein kinase 8 (Homo sapiens, UniProt P45983); experiment: Inhibition of JNK1 (unknown origin) Lys2 labeling site by KiNativ Profiling analysis
[5] = biological target: Calcium/calmodulin-dependent protein kinase kinase 2 (Homo sapiens) (UniProt Q96RR4); experiment: Inhibition of CaMKK2 Lys2 labeling site in human A-375 cells at 5 uM by KiNativ Profiling analysis relative to control; assay type: cell-based
In short: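 Live A375 melanoma cells were treated with compound at 5 or 0.5 μM. The cells were then lysed, and the lysates were labeled with a lysine-reactive ATP or ADP-biotin acyl probe (KiNativ). Inhibition is the compound's protection of each kinase labeling-site peptide from probe labeling, relative to untreated control.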

[6] = biological target: Serine/threonine-protein kinase mTOR (Homo sapiens) (UniProt P42345); experiment: Inhibition of FRAP ATP labeling site in human A-375 cells at 5 uM by KiNativ Profiling analysis relative to control; assay type: cell-based
[7] = biological target: Phosphatidylinositol 3-kinase catalytic subunit type 3 (Homo sapiens) (UniProt Q8NEB9); experiment: Inhibition of PIK3C3 ATP labeling site in human A-375 cells at 5 uM by KiNativ Profiling analysis relative to control; assay type: cell-based
[8] = biological target: Serine/threonine-protein kinase WNK1 (Homo sapiens) (UniProt Q9H4A3); experiment: Inhibition of Wnk1 ATP Loop labeling site in human A-375 cells at 5 uM by KiNativ Profiling analysis relative to control; assay type: cell-based
[9] = biological target: Serine/threonine-protein kinase WNK2 (Homo sapiens) (UniProt Q9Y3S1); experiment: Inhibition of Wnk2 ATP Loop labeling site in human A-375 cells at 5 uM by KiNativ Profiling analysis relative to control; assay type: cell-based
[10] = biological target: RAC-gamma serine/threonine-protein kinase (Homo sapiens) (UniProt Q9Y243); experiment: Inhibition of AKT3 ATP Loop labeling site in human A-375 cells at 0.5 uM by KiNativ Profiling analysis relative to control; assay type: cell-based
In short: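 Live A375 melanoma cells were treated with compound at 5 or 0.5 μM, then lysed. The lysates were labeled with a lysine-reactive ATP or ADP-biotin probe. Kinase protection from probe labeling was measured by KiNativ.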

[11] = biological target: Mitogen-activated protein kinase 7 (Homo sapiens) (UniProt Q13164); experiment: Inhibition of Erk5 Lys2 labeling site in human A-375 cells at 0.5 uM by KiNativ Profiling analysis relative to control; assay type: cell-based
In short: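 Live A375 melanoma cells were treated with compound at 0.5 or 5 μM, then lysed. Lysates were labeled with a lysine-reactive ATP or ADP-biotin probe. The read-out was protection of each kinase probe-labeling site from labeling, relative to control.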

[12] = biological target: Serine/threonine-protein kinase 25 (Homo sapiens) (UniProt O00506); experiment: Inhibition of YSK1 Lys2 labeling site in human A-375 cells at 0.5 uM by KiNativ Profiling analysis relative to control; assay type: cell-based
[13] = biological target: T1, Phosphatidylinositol 5-phosphate 4-kinase type-2 alpha (Homo sapiens) (UniProt P48426); experiment: Inhibition of PIP4K2A ATP labeling site in human A-375 cells at 0.5 uM by KiNativ Profiling analysis relative to control; assay type: cell-based
T1 sequence (whole entry): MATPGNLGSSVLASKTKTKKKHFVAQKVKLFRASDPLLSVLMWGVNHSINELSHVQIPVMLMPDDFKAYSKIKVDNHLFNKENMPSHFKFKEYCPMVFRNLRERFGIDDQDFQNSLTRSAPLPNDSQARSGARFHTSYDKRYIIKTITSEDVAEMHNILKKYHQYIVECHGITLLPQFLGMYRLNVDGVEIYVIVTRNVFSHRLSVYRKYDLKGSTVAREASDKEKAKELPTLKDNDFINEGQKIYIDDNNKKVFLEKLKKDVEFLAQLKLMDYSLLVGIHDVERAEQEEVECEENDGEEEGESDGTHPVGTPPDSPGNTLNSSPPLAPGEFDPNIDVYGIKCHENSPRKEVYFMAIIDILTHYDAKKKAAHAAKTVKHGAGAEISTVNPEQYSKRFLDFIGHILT

[14] = biological target: Serine/threonine-protein kinase WNK1 (Homo sapiens) (UniProt Q9H4A3); experiment: Inhibition of Wnk1 ACT labeling site in human A-375 cells at 0.5 uM by KiNativ Profiling analysis relative to control; assay type: cell-based
[15] = biological target: Serine/threonine-protein kinase ATR (Homo sapiens) (UniProt Q13535); experiment: Inhibition of ATR ATP labeling site in human A-375 cells at 0.05 uM by KiNativ Profiling analysis relative to control; assay type: cell-based
[16] = biological target: Serine/threonine-protein kinase 10 (Homo sapiens) (UniProt O94804); experiment: Inhibition of LOK Lys1 labeling site harbouring ETGALAAAKVIETK in human A-375 cells at 0.05 uM by KiNativ Profiling analysis relative to control; assay type: cell-based
[17] = biological target: T2, Mixed lineage kinase domain-like protein (Homo sapiens) (UniProt Q8NB16); experiment: Inhibition of MLKL Lys1 labeling site in human A-375 cells at 0.05 uM by KiNativ Profiling analysis relative to control; assay type: cell-based
T2 sequence (whole entry): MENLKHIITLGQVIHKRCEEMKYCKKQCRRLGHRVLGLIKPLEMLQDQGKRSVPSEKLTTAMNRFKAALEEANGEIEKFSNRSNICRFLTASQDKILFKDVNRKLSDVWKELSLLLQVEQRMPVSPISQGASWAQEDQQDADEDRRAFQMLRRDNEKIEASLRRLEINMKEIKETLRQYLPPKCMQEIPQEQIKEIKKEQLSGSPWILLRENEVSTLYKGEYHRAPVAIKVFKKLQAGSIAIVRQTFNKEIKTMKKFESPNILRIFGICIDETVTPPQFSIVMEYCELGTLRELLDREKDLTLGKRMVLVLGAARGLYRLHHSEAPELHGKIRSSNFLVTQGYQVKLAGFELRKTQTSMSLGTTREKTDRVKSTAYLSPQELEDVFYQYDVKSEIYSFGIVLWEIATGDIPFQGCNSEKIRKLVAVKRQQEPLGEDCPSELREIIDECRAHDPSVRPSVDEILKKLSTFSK

[18] = biological target: Tyrosine-protein kinase Fes/Fps (Homo sapiens, UniProt P07332); experiment: Inhibition of FES Lys1 labeling site in human Huh-7 cell lysate at 1 uM by KiNativ Profiling analysis relative to control; assay type: subcellular
[19] = biological target: Tyrosine-protein kinase CSK (Homo sapiens, UniProt P41240); experiment: Inhibition of CSK ACT labeling site harbouring VSDFGLTKEASSTQDTGKLPVKWTAPEALR in human Huh-7 cell lysate at 1 uM by KiNativ Profiling analysis relative to control; assay type: subcellular

Sequence of Serine/threonine-protein kinase WNK1 (Homo sapiens) (Q9H4A3 whole entry, looked up): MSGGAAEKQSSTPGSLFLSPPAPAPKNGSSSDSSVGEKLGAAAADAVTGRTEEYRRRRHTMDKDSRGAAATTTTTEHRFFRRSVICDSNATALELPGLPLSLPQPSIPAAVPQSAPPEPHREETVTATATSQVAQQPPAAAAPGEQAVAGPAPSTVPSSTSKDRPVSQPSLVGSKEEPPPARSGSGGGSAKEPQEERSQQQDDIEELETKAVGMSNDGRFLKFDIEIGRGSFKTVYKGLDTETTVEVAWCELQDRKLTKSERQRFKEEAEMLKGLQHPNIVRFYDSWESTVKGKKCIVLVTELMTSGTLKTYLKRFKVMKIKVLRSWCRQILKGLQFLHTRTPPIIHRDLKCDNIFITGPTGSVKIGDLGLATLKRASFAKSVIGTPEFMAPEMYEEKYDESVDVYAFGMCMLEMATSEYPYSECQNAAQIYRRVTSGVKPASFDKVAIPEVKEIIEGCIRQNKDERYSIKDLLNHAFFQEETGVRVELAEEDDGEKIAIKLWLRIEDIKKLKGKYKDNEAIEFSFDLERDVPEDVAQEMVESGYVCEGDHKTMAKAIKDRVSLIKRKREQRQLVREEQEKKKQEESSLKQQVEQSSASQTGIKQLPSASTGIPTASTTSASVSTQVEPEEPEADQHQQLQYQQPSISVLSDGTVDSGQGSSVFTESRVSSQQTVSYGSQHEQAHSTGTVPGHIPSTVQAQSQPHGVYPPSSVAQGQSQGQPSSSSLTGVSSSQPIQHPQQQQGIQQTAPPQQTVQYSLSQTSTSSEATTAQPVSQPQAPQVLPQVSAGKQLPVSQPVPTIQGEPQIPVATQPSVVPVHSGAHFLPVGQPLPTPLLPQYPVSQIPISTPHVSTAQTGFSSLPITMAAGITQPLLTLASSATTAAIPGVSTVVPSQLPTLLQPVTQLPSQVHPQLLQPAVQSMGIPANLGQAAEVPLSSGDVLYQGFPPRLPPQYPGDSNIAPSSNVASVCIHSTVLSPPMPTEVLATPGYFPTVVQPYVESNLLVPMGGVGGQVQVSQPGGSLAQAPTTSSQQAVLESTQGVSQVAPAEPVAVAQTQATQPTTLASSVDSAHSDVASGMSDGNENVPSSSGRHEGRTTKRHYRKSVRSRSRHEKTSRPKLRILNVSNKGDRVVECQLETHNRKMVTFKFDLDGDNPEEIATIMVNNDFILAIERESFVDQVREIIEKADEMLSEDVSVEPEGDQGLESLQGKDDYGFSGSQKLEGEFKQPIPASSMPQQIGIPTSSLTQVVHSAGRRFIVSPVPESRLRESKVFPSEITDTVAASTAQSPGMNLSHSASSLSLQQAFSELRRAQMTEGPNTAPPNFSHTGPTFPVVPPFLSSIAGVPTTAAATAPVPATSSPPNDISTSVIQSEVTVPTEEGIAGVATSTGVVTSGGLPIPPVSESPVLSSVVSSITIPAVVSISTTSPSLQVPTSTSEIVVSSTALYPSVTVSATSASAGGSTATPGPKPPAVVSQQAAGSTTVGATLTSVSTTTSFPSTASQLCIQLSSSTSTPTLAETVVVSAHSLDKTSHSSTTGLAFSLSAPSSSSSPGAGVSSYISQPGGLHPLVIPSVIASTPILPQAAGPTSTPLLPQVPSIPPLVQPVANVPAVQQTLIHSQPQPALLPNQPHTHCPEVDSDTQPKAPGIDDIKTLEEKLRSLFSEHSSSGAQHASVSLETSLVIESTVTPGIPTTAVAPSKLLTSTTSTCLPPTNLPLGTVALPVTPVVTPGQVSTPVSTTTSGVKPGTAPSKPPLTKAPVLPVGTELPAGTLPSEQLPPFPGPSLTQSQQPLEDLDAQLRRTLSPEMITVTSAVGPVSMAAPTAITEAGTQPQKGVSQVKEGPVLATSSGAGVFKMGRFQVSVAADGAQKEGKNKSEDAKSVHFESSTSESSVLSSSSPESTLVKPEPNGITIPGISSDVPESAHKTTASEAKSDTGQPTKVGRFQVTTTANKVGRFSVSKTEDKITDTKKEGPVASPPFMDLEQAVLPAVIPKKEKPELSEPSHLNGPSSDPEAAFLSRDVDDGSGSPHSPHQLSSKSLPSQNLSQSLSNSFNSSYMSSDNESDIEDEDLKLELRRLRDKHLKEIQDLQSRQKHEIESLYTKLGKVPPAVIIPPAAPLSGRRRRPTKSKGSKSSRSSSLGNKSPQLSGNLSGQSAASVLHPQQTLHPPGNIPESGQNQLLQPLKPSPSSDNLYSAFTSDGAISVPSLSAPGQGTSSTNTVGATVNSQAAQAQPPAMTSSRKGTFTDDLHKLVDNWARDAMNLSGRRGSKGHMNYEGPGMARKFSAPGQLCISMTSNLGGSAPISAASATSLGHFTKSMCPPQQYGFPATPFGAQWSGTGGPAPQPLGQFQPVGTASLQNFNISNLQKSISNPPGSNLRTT
Sequence of Mitogen-activated protein kinase kinase kinase kinase 4 (O95819 whole entry): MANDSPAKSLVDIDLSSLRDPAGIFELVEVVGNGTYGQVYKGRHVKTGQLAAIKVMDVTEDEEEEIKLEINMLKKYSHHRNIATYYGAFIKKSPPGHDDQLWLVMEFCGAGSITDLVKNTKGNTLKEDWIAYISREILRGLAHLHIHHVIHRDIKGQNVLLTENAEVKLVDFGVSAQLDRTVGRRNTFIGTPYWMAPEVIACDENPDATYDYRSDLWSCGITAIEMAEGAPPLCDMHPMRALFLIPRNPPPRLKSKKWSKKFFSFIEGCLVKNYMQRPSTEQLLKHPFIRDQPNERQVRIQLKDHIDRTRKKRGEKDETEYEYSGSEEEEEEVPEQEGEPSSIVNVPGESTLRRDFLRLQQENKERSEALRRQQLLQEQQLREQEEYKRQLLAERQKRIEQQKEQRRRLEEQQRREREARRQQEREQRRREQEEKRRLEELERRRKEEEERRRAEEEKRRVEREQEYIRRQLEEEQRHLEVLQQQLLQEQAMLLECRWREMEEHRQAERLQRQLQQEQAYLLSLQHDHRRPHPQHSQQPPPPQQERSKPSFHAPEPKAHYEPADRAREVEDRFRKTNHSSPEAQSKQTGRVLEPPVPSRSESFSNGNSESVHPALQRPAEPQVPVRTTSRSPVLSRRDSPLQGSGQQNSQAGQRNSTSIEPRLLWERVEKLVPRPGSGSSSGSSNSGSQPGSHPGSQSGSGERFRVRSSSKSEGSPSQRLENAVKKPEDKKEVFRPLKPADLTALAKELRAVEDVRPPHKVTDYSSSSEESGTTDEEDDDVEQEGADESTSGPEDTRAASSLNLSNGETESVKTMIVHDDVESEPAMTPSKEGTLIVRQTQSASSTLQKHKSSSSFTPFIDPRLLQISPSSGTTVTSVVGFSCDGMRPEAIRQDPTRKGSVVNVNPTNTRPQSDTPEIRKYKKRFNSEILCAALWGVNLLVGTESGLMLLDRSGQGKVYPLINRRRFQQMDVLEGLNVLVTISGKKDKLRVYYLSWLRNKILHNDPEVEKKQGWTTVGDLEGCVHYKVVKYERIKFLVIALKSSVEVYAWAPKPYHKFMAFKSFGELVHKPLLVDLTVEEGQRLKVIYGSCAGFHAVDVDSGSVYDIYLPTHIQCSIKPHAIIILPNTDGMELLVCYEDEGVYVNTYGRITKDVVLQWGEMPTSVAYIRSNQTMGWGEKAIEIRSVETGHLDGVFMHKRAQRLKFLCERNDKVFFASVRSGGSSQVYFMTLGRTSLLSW
Sequence of RAC-gamma serine/threonine-protein kinase (Homo sapiens) (Q9Y243 whole entry): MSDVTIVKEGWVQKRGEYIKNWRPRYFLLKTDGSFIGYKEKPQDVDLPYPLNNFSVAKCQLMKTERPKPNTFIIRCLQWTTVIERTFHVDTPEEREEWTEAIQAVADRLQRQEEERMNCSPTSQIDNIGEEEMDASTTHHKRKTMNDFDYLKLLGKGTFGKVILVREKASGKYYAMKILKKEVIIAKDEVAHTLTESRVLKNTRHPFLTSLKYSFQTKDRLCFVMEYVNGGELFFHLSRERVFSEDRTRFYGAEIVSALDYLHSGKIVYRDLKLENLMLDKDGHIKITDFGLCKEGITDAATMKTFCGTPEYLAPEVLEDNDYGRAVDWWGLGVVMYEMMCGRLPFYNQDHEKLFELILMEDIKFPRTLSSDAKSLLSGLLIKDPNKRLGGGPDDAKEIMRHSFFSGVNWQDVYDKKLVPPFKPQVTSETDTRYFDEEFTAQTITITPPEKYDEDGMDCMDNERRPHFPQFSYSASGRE
Sequence of Serine/threonine-protein kinase 10 (Homo sapiens) (O94804 whole entry, looked up, the tested form may be a part): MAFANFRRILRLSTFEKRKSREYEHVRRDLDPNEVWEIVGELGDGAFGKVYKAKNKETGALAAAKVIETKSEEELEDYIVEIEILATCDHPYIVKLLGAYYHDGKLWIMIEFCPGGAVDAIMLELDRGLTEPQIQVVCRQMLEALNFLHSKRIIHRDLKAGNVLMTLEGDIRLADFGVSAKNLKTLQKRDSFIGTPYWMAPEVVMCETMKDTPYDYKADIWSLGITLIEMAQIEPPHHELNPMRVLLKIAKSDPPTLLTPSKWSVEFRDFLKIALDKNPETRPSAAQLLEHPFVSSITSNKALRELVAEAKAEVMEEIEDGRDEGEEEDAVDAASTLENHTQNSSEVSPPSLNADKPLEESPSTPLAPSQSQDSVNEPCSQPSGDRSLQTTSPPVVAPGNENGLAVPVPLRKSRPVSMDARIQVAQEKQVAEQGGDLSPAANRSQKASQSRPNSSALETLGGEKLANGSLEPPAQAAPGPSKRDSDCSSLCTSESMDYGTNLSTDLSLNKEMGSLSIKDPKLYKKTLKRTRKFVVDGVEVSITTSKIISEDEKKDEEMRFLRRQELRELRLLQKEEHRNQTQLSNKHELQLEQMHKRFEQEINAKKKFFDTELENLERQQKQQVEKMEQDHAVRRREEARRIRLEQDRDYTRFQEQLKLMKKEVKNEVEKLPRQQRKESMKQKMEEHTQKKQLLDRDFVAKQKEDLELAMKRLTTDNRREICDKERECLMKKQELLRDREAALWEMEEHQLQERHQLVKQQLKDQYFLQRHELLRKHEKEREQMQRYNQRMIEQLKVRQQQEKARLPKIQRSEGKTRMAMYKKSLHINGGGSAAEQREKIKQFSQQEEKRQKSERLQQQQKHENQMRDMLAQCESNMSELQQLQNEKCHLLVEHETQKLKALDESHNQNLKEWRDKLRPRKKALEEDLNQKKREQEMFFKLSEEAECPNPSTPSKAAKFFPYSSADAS

With `CCN1CCN(Cc2ccc(NC(=O)c3ccc(C)c(Oc4ccnc5[nH]ccc45)c3)cc2C(F)(F)F)CC1` the AUClast [1] was 195 ng·h/mL, the inhibition [2] was greater than 94% and the IC50 [3] was 3.25 µM. The IC50 [4] was greater than 10 µM, the inhibition [5] was 34.8% and the inhibition [6] was -0.1%. The inhibition [7] was 40.5%, the inhibition [8] was 13.1% and the inhibition [9] was 13.1%. The inhibition [10] was -1.8%, the inhibition [11] was 6.8% and the inhibition [12] was 12.5%. The inhibition [13] was -0.4%, the inhibition [14] was 3.9% and the inhibition [15] was 7.9%. It also gave an inhibition [16] of 40.5% and an inhibition [17] of 14.8%.
`CNc1cc(Oc2cc(C(=O)Nc3cc(-n4cnc(C)c4)cc(C(F)(F)F)c3)ccc2C)ncn1` showed an inhibition [18] of 20% and an inhibition [19] of -2.8%.
In the case of `CNc1cc(Oc2cc(C(=O)Nc3cc(N4CCN(C)CC4)cc(C(F)(F)F)c3)ccc2C)ncn1`, the inhibition [18] is reported as 11.2% and the inhibition [19] is reported as 26.9%.
`CCN1CCN(Cc2ccc(NC(=O)c3ccc(C)c(/C=C/c4cnc5[nH]ccc5c4OC)c3)cc2C(F)(F)F)CC1` showed an AUClast [1] of 403 ng·h/mL, an inhibition [2] of 52.7% and an IC50 [3] of 9.75 µM. The IC50 [4] was greater than 10 µM, the inhibition [5] was 3.9% and the inhibition [6] was -9.4%. For the same compound, the inhibition [7] was 35.1%, the inhibition [8] was 13.7% and the inhibition [9] was 13.7%. The inhibition [10] was 25.1%, the inhibition [11] was 14% and the inhibition [12] was 9.8%. It also gave an inhibition [13] of -5.5%, an inhibition [14] of 6.9% and an inhibition [15] of -7.3%. The inhibition [16] was 39.6% and the inhibition [17] was 12.8%.
